14 compounds from ChEMBL document CHEMBL1208775, “Synthesis and vasodilative activity of tanshinone IIA derivatives” (Bioorg Med Chem Lett, 2010) can be followed below.

Assay [1] deals with Thoracic aorta. As to the kind of experiment: Vasodilatory activity in Wistar rat endothelium-intact thoracic aorta assessed as inhibition of norepinephrine-induced contraction at 100 uM after 20 mins by organ-bath technique. It counts as functional. The procedure, abridged: (§1)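 Rat aortic rings in Krebs-Henseleit solution, equilibrated 2 h at 1.5 g basal tension with bath changes every 20 min. Endothelium taken as intact when acetylcholine (1 × 10^-5 mmol) relaxed norepinephrine-precontracted rings by more than 80%. Rings were precontracted with norepinephrine bitartrate (1 × 10^-6 mM) before compound addition. Response is expressed as percent of maximal control norepinephrine contraction. Mean ± SEM, paired t-test.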

Assay [2] has as its system Thoracic aorta. As to the kind of experiment: Vasodilatory activity in Wistar rat endothelium-intact thoracic aorta assessed as inhibition of norepinephrine-induced contraction after 20 mins by organ-bath technique. It counts as functional, tissue-based. The procedure, abridged: as §1

`Cc1c(C(c2ccccc2)c2oc3c(c2C)C(=O)C(=O)c2c-3ccc3c2CCCC3(C)C)oc2c1C(=O)C(=O)c1c-2ccc2c1CCCC2(C)C`: the inhibition at 100 µM with Thoracic aorta [1] is 2.95%.
On the same count and under the same terms, in the case of `Cc1c(C(c2ccc([S+](C)[O-])cc2)c2oc3c(c2C)C(=O)C(=O)c2c-3ccc3c2CCCC3(C)C)oc2c1C(=O)C(=O)c1c-2ccc2c1CCCC2(C)C` (stereo not given) it was 10.3%; in that of `Cc1c(Br)oc2c1C(=O)C(=O)c1c-2ccc2c1CCCC2(C)C`, 4.24%; in that of `COc1ccc(C(c2oc3c(c2C)C(=O)C(=O)c2c-3ccc3c2CCCC3(C)C)c2oc3c(c2C)C(=O)C(=O)c2c-3ccc3c2CCCC3(C)C)cc1`, 11%.
The same measure, in the same setting: in the case of `Cc1coc2c1C(=O)C(=O)c1c-2ccc2c1CCCC2(C)C` [TANSHINONE IIA] it was 2.92%; in that of `Cc1c(C(c2ccc(Cl)cc2)c2oc3c(c2C)C(=O)C(=O)c2c-3ccc3c2CCCC3(C)C)oc2c1C(=O)C(=O)c1c-2ccc2c1CCCC2(C)C`, 1%; in that of `Cc1c(C(c2ccc([N+](=O)[O-])cc2)c2oc3c(c2C)C(=O)C(=O)c2c-3ccc3c2CCCC3(C)C)oc2c1C(=O)C(=O)c1c-2ccc2c1CCCC2(C)C`, 11.4%.
Same read-out and setting: in the case of `Cc1c(C(c2ccccc2Cl)c2oc3c(c2C)C(=O)C(=O)c2c-3ccc3c2CCCC3(C)C)oc2c1C(=O)C(=O)c1c-2ccc2c1CCCC2(C)C` it was -29.2%; in that of `Cc1c(C(c2cccc([N+](=O)[O-])c2)c2oc3c(c2C)C(=O)C(=O)c2c-3ccc3c2CCCC3(C)C)oc2c1C(=O)C(=O)c1c-2ccc2c1CCCC2(C)C`, 18.8%; in that of `Cc1c(C(c2ccc(O)cc2)c2oc3c(c2C)C(=O)C(=O)c2c-3ccc3c2CCCC3(C)C)oc2c1C(=O)C(=O)c1c-2ccc2c1CCCC2(C)C`, 15.2%.
Turning to `Cc1c(C(c2cccc(Cl)c2)c2oc3c(c2C)C(=O)C(=O)c2c-3ccc3c2CCCC3(C)C)oc2c1C(=O)C(=O)c1c-2ccc2c1CCCC2(C)C`, in the assay on Thoracic aorta [1], the inhibition at 100 µM turned out to be 56%. In addition, in the assay with Thoracic aorta [2], the 50% inhibitory concentration (IC50) was determined as 260 µM and the inhibition result is “Dose-dependent effect”.
Take `COc1cc(C(c2oc3c(c2C)C(=O)C(=O)c2c-3ccc3c2CCCC3(C)C)c2oc3c(c2C)C(=O)C(=O)c2c-3ccc3c2CCCC3(C)C)ccc1O`: in the assay with Thoracic aorta [1], the inhibition at 100 µM was 42.8%. In addition, in the assay with Thoracic aorta [2], the half-inhibitory concentration (IC50) came out at 130 µM and the inhibition entry is “Dose-dependent effect”.
For `CC(CO)C1=C(O)C(=O)c2c(ccc3c2CCCC3(C)C)C1=O` (stereo not given), in that order: 59.2%, 480 µM and “Dose-dependent effect”.
As for `Cc1c(C(c2ccc(O)c(O)c2)c2oc3c(c2C)C(=O)C(=O)c2c-3ccc3c2CCCC3(C)C)oc2c1C(=O)C(=O)c1c-2ccc2c1CCCC2(C)C`, in the assay on Thoracic aorta [1], the inhibition at 100 µM is -0.86%.
